According to ChEMBL document CHEMBL1157314, “Antibacterial, partially acetylated oligorhamnosides from Cleistopholis patens” (2006):
≈ marks a conversion by molar mass, not a printed value. Calls of active or inactive are those of the source. The rule behind the calls is not given here.

Tests used:
[1] = system: Staphylococcus aureus; experiment: Antibacterial activity against methicillin-resistant Staphylococcus aureus ATCC 33591 after 24 hrs by broth microdilution method; format: functional; conditions: for MIC: ATCC 33591, 24 h
In short: (§1)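 Broth microdilution following NCCLS M7-A6 (2003), with inoculum at the recommended densities. Isolates were placed into panel wells with an autoinoculator and grown in cation-adjusted Mueller-Hinton broth at 35°C in ambient air for overnight to 24 h. Panels were read by eye, and the MIC was taken as no visible growth.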

[2] = system: Staphylococcus aureus; experiment: Antibacterial activity against methicillin-resistant Staphylococcus aureus 78-13607A after 24 hrs by broth microdilution method; format: functional; in short: as §1

Row | SMILES | Activity [1] | Activity [2] | MIC [1] [µg/mL] | MIC [2] [µg/mL]
1 | CC(=O)NC[C@H]1CN(c2ccc(N3CCOCC3)c(F)c2)C(=O)O1 | Active | Active |  | 
2 | C/C(=C\C(=O)OCCCCCCCCC(=O)O)C[C@@H]1OC[C@H](C[C@@H]2O[C@H]2[C@@H](C)[C@H](C)O)[C@@H](O)[C@H]1O | Active | Active |  | 
3 | O=C(N[C@H](CO)[C@H](O)c1ccc([N+](=O)[O-])cc1)C(Cl)Cl [CHLORAMPHENICOL] |  |  | > 16 | 
4 | CCC[C@@H]1C[C@@H](C(=O)N[C@@H]([C@H]2O[C@H](SC)[C@H](O)[C@@H](O)[C@H]2O)[C@H](C)Cl)N(C)C1 [CLINDAMYCIN] |  |  | > 8 | 0.12 (≈ 0.282 µM)
5 | CN(C)[C@@H]1C(O)=C(C(N)=O)C(=O)[C@@]2(O)C(O)=C3C(=O)c4c(O)cccc4[C@@](C)(O)[C@H]3C[C@@H]12 [TETRACYCLINE] |  |  | > 8 | ≤ 16
6 | Cc1onc(-c2ccccc2)c1C(=O)N[C@@H]1C(=O)N2[C@@H]1SC(C)(C)[C@@H]2C(=O)O [OXACILLIN] |  |  | > 8 | 8 (≈ 19.9 µM)
7 | O=C(O)c1cn(C2CC2)c2cc(N3CCNCC3)c(F)cc2c1=O [CIPROFLOXACIN] |  |  | 0.5 (≈ 1.51 µM) | > 4
